Among the data in ChEMBL document CHEMBL1124600, “Synthesis and biological properties of purine and pyrimidine 5'-deoxy-5'-(dihydroxyphosphinyl)-beta-D-ribofuranosyl analogues of AMP, GMP, IMP, and CMP” (J Med Chem, 1989) are Activity and % nucleotide present values, retold here.

For test [1], the system named is Human alphaherpesvirus 2. Put plainly: Antiviral activity at <=320 uM determined in a culture of Herpes simplex virus type 2; IA = inactive. The format is functional, organism-based.
The test system of test [2] is WIL2. Put plainly: Antitumor activity at <=100 uM determined in a 3-5 days culture of WI-L2 (human B-ltmphoblast); NA = no activity was shown. The format is functional, cell-based. Put shortly: (§1)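 Wells seeded at (5–10) × 10³ cells with compound at 0.1–100 μM, triplicate wells, 37 °C. L1210 and WI-L2 ran 3 days, CCRF-CEM 4 days, Lovo/L 5 days. MTT was then added for 2 h and formazan dissolved in 2-propanol/0.04 M HCl before absorbance reading. ID50 is the concentration giving 50% of control growth.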

Test [3] has as its system Influenza A virus. In words: Antiviral activity at <=320 uM determined in a culture of Influenza A; IA = inactive. The format is functional, organism-based. The conditions noted are these: unidentified influenza virus.
Test [4] concerns L1210. Put plainly: Antitumor activity at <=100 uM determined in a 3-5 days culture of L1210 murine leukemia; NA = no activity was shown. The format is functional, cell-based. The conditions noted are these: Mus musculus. Put shortly: as §1
Test [5] deals with Enterovirus. Put plainly: Antiviral activity at <=320 uM determined in a culture of Rhinovirus type 1-A; IA = inactive. The format is functional, organism-based.
In test [6] the test system is Visna-maedi virus. Put plainly: Antiviral activity at <=320 uM determined in a culture of Visna virus; IA = inactive. The format is functional, organism-based.
The test system of test [7] is unidentified adenovirus. Put plainly: Antiviral activity at <=320 uM determined in a culture of Adenovirus type 2; IA = inactive. The test is classed as functional, organism-based.
The subject of test [8] is LoVo. In words: Antitumor activity at <=100 uM determined in a 3-5 days culture of LOVO/L (human colon carcinoma); NA = no activity was shown. The format is functional, cell-based. A digest of the protocol:
as §1

In test [9] the test system is CCRF-CEM. Put plainly: Antitumor activity at <=100 uM determined in a 3-5 days culture of CCRF-CEM(human T cell leukemia); NA = no activity was shown. The test is classed as functional, cell-based. Put shortly:
as §1

The nature of test [10]: Percent of phosphorylated forms of compound at 4 hr after phosphorylation by nucleoside monophosphate kinase. The note with it: Bos taurus.
Test [11] concerns unidentified adenovirus. Put plainly: Antiviral activity at 100 uM determined in a culture of Adenovirus type 2; IA = inactive. The test is classed as functional, organism-based.
Test [12] deals with Human respirovirus 3. Put plainly: Antiviral activity at 10-30 uM determined in a culture of Parainfluenza virus type 3; IA = inactive. The test is classed as functional, organism-based.
Test [13] has as its system Human alphaherpesvirus 2. Put plainly: Antiviral activity at 1-3 uM determined in a culture of Herpes simplex virus type 2; IA = inactive. The test is classed as functional, organism-based.
For test [14], the system named is Visna-maedi virus. In words: Antiviral activity at 1-3 uM determined in a culture of Visna virus; IA = inactive. The test is classed as functional, organism-based.
Test [15] deals with Influenza A virus. Put plainly: Antiviral activity at 10-30 uM determined in a culture of Influenza A; IA = inactive. The format is functional, organism-based. The note with it: unidentified influenza virus.
In test [16] the test system is Enterovirus. In words: Antiviral activity at 100 uM determined in a culture of Rhinovirus type 1-A; IA = inactive. The format is functional, organism-based.
Test [17] has as its system WIL2. Put plainly: Antitumor activity at <=100 uM determined in a 3-5 days culture of WI-L2 […]; NA = no activity was shown. The test is classed as functional, cell-based. Put shortly: as §1

Active and inactive are the calls of the source. No cut-off for these calls is given here.

Consider `Nc1nc(O)c2ncn(C3O[C@H](CP(=O)(O)O)[C@@H](O)[C@H]3O)c2n1` (stereo partly drawn), for which the result in [1], in test [2], in test [3], in test [4], in test [5] and in test [6] was inactive. Further, the result in test [7], in test [8] and in test [9] was inactive.
With `O=c1ccn(C2O[C@H](CP(=O)(O)O)[C@@H](O)[C@H]2O)c(=O)[nH]1` (stereo partly drawn), the outcome in [1], in test [2], in [3], in [4], in test [5] and in test [6] was inactive. The outcome in test [7], in test [8] and in [9] was inactive.
Regarding `Nc1ccn(C2O[C@H](CP(=O)(O)O)[C@@H](O)[C@H]2O)c(=O)n1` (stereo partly drawn), the outcome in test [1], in [2], in test [3], in [4], in test [5] and in test [6] was inactive. For the same compound, the outcome in test [7], in test [8] and in test [9] was inactive. The compound further came in with a % nucleotide present in test [10] of 87%.
Consider `NC(=O)c1ncn([C@@H]2O[C@H](CO)[C@@H](O)[C@H]2O)n1`, for which the outcome in [11], in test [12], in test [13], in [14], in test [15] and in test [16] was inactive.
Consider `O=P(O)(O)C[C@H]1OC(n2cnc3c(O)ncnc32)[C@H](O)[C@@H]1O` (stereo partly drawn), for which the outcome in test [1], in test [3], in [17], in test [4], in [5] and in test [6] was inactive. For the same compound, the result in test [7], in [8] and in test [9] was inactive.
